These results are taken from ChEMBL document CHEMBL1165965, “Synthesis and structure-activity relationships of 1,2,3,4-tetrahydropyrido[2,3-b]pyrazines as potent and selective inhibitors of the anaplastic lymphoma kinase” (Bioorg Med Chem, 2010).

In assay [1] the target is Casein kinase I isoform epsilon (Homo sapiens) (UniProt P49674). Briefly: Inhibition of CSNK1E at 1 uM. In short, it runs like this:
(§1)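 Single-concentration screen using Ambit Bioscience KINOMEscan technology across a panel of 250–400 kinases. Per-kinase inhibition from this screen was summarized as S(90), the fraction of kinases inhibited by more than 90%.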

Assay [2] concerns Epidermal growth factor receptor (Homo sapiens), P00533 [G719C]. Nature of the assay: Inhibition of EGFR G719C mutant at 1 uM. It counts as protein assay. In outline: as §1
Chain of Epidermal growth factor receptor (Homo sapiens), P00533 [G719C] (P00533 whole entry G719C): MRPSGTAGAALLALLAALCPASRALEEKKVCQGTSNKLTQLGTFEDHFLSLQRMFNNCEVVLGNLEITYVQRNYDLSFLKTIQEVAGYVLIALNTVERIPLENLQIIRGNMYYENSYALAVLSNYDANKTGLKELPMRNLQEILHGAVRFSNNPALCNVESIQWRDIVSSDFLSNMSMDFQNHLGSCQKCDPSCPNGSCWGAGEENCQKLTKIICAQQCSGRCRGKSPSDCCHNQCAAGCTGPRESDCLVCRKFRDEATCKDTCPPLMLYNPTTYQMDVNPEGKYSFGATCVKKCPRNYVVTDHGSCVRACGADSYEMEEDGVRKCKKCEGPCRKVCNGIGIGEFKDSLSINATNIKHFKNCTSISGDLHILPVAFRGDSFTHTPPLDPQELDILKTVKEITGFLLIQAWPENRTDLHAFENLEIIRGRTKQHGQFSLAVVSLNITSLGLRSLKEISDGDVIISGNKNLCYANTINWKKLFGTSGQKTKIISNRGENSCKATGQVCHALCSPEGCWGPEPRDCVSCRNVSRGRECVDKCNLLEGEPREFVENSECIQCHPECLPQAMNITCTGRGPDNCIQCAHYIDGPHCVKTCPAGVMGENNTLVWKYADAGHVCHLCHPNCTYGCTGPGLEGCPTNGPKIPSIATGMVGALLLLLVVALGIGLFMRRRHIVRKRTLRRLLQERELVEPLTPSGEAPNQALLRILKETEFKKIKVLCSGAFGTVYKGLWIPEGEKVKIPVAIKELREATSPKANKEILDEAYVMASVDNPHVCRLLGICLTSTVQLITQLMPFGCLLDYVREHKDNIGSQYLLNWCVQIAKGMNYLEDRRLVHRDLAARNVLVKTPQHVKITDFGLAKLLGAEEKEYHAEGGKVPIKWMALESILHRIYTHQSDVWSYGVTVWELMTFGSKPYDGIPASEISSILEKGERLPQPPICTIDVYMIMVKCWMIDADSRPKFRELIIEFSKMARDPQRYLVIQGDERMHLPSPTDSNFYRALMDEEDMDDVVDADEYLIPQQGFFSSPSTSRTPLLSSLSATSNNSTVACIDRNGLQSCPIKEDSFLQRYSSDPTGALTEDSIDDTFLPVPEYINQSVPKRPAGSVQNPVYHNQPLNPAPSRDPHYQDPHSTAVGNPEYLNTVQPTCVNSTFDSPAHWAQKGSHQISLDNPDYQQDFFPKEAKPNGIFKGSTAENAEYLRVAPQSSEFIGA
Assay [3] concerns the target T1, Megakaryocyte-associated tyrosine-protein kinase (Homo sapiens) (UniProt P42679).
T1 sequence (whole entry): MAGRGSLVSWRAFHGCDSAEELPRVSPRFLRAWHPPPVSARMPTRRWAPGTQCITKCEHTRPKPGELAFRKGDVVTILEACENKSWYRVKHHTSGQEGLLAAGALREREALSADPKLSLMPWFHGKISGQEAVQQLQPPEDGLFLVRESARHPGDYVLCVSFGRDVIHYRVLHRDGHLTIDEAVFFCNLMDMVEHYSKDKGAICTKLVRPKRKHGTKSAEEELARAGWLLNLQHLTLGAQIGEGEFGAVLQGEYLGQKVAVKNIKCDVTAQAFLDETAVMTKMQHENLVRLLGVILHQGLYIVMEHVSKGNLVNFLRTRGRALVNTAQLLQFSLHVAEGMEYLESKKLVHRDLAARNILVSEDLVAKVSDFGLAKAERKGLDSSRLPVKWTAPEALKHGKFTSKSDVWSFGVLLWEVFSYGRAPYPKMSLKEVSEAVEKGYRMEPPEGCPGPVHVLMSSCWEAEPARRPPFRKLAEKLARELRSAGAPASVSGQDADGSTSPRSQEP
Nature of the assay: Inhibition of CTK at 1 uM.

The target in assay [4] is T2, Serine/threonine-protein kinase RIO1 (Homo sapiens) (UniProt Q9BRS2).
T2 sequence (whole entry): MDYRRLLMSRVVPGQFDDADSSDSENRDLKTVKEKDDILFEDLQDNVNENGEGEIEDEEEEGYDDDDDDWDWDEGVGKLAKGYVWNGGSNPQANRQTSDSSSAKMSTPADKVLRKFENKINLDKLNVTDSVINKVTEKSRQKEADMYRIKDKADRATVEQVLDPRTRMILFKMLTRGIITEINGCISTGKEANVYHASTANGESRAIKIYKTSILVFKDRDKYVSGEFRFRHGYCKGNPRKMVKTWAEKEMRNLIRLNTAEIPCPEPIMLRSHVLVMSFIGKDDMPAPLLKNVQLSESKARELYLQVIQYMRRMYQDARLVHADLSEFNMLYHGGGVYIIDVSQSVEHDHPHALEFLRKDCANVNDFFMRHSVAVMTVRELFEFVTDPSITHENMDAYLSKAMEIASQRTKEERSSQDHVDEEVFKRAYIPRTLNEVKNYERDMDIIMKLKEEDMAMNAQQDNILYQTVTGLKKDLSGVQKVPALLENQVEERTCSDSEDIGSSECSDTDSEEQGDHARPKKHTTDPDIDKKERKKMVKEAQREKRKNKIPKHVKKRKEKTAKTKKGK
Nature of the assay: Inhibition of RIOK1 at 1 uM.

For assay [5], the system named is Tyrosine-protein kinase ABL1 (Homo sapiens), P00519 [Y253F]. Briefly: Inhibition of ABL1 Y253F mutant at 1 uM. In outline: (§2)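 Ambit KINOMEscan screen at a single concentration across a 250–400 kinase panel, recorded as percent inhibition. Selectivity was expressed as S(90), the fraction of kinases inhibited >90%.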
The target in assay [6] is Phosphatidylinositol 4,5-bisphosphate 3-kinase catalytic subunit beta isoform (Homo sapiens) (UniProt P42338). Briefly: Inhibition of PIK3CB at 1 uM.
Chain of Phosphatidylinositol 4,5-bisphosphate 3-kinase catalytic subunit beta isoform (Homo sapiens) (P42338 whole entry, looked up, the tested form may be a part, canonical isoform): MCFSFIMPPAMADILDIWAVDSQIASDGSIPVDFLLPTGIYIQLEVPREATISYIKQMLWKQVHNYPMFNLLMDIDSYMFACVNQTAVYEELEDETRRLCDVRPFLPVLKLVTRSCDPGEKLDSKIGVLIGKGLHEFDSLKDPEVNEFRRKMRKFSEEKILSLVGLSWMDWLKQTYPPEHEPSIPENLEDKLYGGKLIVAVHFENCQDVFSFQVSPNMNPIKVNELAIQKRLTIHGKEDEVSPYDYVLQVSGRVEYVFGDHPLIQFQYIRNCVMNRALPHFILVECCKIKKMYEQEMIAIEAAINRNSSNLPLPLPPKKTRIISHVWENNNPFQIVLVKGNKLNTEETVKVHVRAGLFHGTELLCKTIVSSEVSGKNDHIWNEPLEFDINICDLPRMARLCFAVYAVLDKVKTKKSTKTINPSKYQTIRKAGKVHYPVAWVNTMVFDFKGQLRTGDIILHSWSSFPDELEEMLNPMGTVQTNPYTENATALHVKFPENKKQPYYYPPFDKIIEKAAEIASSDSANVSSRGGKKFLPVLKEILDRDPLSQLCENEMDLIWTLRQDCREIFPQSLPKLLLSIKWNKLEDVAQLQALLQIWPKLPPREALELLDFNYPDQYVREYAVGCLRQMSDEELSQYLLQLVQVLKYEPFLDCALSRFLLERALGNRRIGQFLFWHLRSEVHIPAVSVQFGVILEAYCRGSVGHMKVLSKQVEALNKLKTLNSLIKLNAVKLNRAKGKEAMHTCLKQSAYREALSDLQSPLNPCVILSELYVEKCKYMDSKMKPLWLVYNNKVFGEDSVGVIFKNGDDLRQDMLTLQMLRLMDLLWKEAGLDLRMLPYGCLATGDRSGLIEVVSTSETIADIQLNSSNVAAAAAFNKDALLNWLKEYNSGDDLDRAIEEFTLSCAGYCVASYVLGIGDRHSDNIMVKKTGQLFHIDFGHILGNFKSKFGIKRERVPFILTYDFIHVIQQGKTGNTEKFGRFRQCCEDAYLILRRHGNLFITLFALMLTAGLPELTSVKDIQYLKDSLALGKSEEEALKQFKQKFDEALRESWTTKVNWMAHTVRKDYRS
The target of assay [7] is Phosphatidylinositol 4-phosphate 3-kinase C2 domain-containing subunit beta (Homo sapiens) (UniProt O00750). Nature of the assay: Inhibition of PIK3C2B at 1 uM.
Chain of Phosphatidylinositol 4-phosphate 3-kinase C2 domain-containing subunit beta (Homo sapiens) (O00750 whole entry, the tested form may be a part): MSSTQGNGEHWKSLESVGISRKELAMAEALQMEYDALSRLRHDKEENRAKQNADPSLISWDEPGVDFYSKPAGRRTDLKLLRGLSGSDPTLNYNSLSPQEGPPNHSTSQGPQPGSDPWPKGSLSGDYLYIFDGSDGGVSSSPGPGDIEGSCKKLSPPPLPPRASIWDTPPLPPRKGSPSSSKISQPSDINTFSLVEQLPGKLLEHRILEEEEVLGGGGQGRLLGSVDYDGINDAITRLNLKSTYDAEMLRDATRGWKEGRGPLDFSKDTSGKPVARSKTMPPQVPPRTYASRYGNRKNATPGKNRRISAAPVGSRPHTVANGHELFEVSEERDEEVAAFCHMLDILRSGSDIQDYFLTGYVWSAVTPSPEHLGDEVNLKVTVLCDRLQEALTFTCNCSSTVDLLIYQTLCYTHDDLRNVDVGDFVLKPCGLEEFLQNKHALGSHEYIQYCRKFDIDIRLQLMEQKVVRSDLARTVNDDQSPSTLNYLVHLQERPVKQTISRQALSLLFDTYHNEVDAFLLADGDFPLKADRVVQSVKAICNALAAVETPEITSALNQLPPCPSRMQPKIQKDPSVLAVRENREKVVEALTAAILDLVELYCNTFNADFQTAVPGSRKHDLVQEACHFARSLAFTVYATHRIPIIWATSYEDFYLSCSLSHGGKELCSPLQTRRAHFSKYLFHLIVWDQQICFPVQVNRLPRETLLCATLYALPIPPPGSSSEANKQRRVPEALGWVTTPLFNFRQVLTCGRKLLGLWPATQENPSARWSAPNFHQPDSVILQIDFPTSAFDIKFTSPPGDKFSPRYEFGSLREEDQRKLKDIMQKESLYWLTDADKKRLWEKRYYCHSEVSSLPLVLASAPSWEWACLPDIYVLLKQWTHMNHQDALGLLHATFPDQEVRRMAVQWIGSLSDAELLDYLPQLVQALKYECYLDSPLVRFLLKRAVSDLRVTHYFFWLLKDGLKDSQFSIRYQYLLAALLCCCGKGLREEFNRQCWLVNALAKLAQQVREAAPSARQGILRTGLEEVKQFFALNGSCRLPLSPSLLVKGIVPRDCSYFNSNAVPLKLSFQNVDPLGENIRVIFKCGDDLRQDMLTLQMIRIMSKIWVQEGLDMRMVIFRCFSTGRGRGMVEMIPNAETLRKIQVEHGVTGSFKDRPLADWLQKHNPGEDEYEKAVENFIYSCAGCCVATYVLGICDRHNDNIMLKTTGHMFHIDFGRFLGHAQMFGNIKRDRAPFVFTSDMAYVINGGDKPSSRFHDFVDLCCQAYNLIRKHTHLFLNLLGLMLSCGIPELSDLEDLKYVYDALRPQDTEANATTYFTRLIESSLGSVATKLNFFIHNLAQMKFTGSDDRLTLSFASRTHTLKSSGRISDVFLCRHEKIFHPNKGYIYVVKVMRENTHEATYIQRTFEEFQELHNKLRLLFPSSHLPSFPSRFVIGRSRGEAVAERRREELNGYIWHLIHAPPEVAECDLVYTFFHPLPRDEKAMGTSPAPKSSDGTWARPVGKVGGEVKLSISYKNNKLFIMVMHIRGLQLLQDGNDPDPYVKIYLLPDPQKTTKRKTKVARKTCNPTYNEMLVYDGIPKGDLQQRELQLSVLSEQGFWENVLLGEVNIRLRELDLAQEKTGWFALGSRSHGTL
Assay [8] has as its target T3, Serine/threonine-protein kinase BRSK1 (Homo sapiens) (UniProt Q8TDC3).
T3 sequence (whole entry): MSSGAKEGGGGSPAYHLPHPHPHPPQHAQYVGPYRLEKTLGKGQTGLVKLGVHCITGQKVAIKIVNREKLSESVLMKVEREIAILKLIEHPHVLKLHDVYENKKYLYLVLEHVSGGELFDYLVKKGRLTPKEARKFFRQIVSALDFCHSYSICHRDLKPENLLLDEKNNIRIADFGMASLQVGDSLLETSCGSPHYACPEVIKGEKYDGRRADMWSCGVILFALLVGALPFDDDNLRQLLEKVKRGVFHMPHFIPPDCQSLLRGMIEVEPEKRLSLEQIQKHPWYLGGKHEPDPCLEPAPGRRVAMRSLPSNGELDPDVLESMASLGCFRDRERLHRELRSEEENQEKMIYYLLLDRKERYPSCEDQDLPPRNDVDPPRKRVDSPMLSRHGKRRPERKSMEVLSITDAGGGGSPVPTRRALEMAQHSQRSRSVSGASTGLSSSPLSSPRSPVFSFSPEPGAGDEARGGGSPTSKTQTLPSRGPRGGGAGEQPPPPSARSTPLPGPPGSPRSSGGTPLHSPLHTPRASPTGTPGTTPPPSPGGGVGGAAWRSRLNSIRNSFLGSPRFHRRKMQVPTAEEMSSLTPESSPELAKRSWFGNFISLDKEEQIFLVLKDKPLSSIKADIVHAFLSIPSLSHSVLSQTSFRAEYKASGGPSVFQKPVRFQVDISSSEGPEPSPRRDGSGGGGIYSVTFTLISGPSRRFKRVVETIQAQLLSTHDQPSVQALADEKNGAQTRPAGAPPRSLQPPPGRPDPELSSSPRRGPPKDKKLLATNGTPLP
Nature of the assay: Inhibition of BRSK1 at 1 uM. In outline: as §2

Assay [9] concerns the target T4, 3-phosphoinositide-dependent protein kinase 1 (Homo sapiens) (UniProt O15530).
T4 sequence (whole entry): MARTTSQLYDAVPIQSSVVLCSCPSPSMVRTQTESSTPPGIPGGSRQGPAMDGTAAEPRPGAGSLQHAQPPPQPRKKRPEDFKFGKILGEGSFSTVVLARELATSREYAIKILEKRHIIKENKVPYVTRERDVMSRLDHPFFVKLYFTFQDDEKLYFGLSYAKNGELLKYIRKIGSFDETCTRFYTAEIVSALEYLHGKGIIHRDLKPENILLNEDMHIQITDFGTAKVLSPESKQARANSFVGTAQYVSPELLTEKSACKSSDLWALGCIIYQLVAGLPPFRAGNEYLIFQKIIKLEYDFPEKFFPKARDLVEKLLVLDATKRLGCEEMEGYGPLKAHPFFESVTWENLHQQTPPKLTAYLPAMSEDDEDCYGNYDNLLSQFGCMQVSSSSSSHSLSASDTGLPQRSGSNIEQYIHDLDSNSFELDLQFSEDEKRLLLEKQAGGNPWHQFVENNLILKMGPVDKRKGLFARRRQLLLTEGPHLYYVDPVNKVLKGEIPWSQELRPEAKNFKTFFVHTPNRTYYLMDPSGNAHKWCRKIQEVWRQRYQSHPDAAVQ
Briefly: Inhibition of PDPK1 at 1 uM.

Assay [10] concerns the target Aurora kinase B (Homo sapiens) (UniProt Q96GD4). Briefly: Inhibition of AURKB at 1 uM. In short, it runs like this:
as §2

The target of assay [11] is Calcium/calmodulin-dependent protein kinase type 1 (Homo sapiens) (UniProt Q14012). Nature of the assay: Inhibition of CAMK1 at 1 uM. In outline: as §2
Chain of Calcium/calmodulin-dependent protein kinase type 1 (Homo sapiens) (Q14012 whole entry, looked up): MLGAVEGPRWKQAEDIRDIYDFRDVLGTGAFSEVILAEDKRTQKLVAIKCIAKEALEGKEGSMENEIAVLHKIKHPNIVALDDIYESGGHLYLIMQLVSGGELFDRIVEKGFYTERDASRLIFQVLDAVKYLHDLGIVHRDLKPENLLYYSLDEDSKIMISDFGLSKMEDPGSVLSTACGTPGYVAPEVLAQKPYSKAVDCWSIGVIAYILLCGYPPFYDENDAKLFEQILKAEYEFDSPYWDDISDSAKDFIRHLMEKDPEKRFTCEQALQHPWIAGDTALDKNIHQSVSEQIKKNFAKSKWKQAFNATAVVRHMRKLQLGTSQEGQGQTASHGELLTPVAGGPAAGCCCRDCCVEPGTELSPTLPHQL

Chain of Casein kinase I isoform epsilon (Homo sapiens) (P49674 whole entry, looked up, canonical isoform): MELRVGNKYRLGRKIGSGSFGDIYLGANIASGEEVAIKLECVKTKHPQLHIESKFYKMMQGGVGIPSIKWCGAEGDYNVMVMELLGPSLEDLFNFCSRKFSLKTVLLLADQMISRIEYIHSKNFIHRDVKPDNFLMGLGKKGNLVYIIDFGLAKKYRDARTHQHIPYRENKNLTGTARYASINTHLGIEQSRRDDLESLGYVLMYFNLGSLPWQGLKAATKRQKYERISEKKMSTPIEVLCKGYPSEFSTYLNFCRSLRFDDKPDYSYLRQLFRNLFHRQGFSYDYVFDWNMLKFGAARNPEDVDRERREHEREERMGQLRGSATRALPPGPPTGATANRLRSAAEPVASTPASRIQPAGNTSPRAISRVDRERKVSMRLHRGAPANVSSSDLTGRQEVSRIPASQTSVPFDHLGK
Chain of Aurora kinase B (Homo sapiens) (Q96GD4 whole entry): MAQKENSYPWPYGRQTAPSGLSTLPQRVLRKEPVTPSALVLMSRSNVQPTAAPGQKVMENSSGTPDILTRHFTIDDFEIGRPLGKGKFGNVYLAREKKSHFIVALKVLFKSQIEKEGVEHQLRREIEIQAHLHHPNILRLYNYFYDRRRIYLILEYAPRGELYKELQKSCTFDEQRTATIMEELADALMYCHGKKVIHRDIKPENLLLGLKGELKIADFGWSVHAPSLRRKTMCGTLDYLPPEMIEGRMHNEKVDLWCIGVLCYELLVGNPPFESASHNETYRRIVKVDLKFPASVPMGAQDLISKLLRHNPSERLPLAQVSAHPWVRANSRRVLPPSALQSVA

Take `FC(F)(F)c1ccc(Cl)cc1CN1CCNc2ncc(-c3ccnc(N4CCNCC4)c3)cc21`: the inhibition in assay [1], in assay [2], in assay [3], in assay [4], in assay [5] and in [6] was below 50% throughout. Further, the inhibition in [7] was below 50%; in assay [8] it was below 50%; in assay [9] it was below 50%; in assay [10], 76%; in assay [11], below 50%.

With `CN1CCN(c2ccc(-c3cnc4c(c3)N(Cc3cc(Cl)ccc3Cl)CCN4)cn2)CC1`, the inhibition in assay [1], in assay [2], in assay [3], in [4], in [5] and in [6] was below 50% in each case. Moreover, the inhibition in assay [7], in assay [8], in assay [9], in assay [10] and in assay [11] was below 50% throughout.

In the case of `COC1CCN(C(=O)c2ccc(-c3cnc4c(c3)N(Cc3cc(Cl)ccc3C(F)(F)F)CCN4)cc2)CC1`, the inhibition in [1], in [2], in [3], in [4], in assay [5] and in [8] was below 50% each time. Moreover, the inhibition in assay [9], in assay [10] and in assay [11] was below 50% throughout.

`O=C(c1ccc(-c2cnc3c(c2)N(Cc2cc(Cl)ccc2C(F)(F)F)CCN3)cc1)N1CCCCC1`: the inhibition in assay [1], in [2], in assay [3], in assay [4], in assay [5] and in assay [8] was below 50% each time. In addition, the inhibition in assay [9], in assay [10] and in [11] was below 50% in each case.

On to `O=C(O)c1ccc(-c2cnc3c(c2)N(Cc2cc(Cl)ccc2C(F)(F)F)CCN3)cc1`, for which the inhibition in [1], in assay [2], in assay [4], in assay [8], in [9] and in [10] was below 50% each time. Besides, in assay [11], the inhibition was below 50%.

Regarding `CN1CCN(c2ccc(-c3cnc4c(c3)N(Cc3cc(F)ccc3F)CCN4)cn2)CC1`, the inhibition in assay [1], in [2], in [3], in [4], in assay [5] and in assay [6] was below 50% each time. Further, the inhibition in [7], in assay [8], in assay [9], in assay [10] and in assay [11] was below 50% in each case.

Consider `O=C(c1ccc(-c2cnc3c(c2)N(Cc2cc(Cl)ccc2C(F)(F)F)CCN3)cc1)N1CCC(N2CCCC2)CC1`, for which the inhibition in assay [1], in [2], in assay [3], in [4], in assay [5] and in assay [8] was below 50% each time. In addition, the inhibition in assay [9], in [10] and in assay [11] was below 50% each time.

Regarding `CN1CCN(c2ccc(-c3cnc4c(c3)N(Cc3c(F)ccc(F)c3Cl)CCN4)cn2)CC1`, the inhibition was below 50% in assay [1]; below 50% in assay [2]; below 50% in assay [3]; below 50% in [4]; 82% in [5]; below 50% in [6]. Besides, the inhibition in assay [7], in assay [8], in assay [9], in [10] and in [11] was below 50% in each case.

With `CC(=O)N1CCN(c2cc(-c3cnc4c(c3)N(Cc3cc(Cl)ccc3C(F)(F)F)CCN4)ccn2)CC1`, the inhibition in assay [1], in [2], in assay [3], in [4], in [5] and in assay [6] was below 50% each time. Moreover, the inhibition in [7], in assay [8], in assay [9], in assay [10] and in assay [11] was below 50% throughout.

As for `CN1CCN(c2ccc(-c3cnc4c(c3)N(Cc3cc(Cl)ccc3C(F)(F)F)CCN4)cn2)CC1`, the inhibition in assay [1], in assay [2], in assay [3], in assay [4], in [5] and in assay [6] was below 50% each time. For the same molecule, the inhibition in assay [7], in assay [8], in [9], in assay [10] and in assay [11] was below 50% throughout.
